Measurements published in ChEMBL document CHEMBL2424553, “Synthesis, molecular docking and kinetic properties of β-hydroxy-β-phenylpropionyl-hydroxamic acids as Helicobacter pylori urease inhibitors” (Eur J Med Chem, 2013).

Tests used:
[1] = target: T1, Urease subunit alpha/Urease subunit beta (Helicobacter pylori (strain ATCC 700392 / 26695) (Campylobacterpylori), UniProt P69996); test: Inhibition of urease extracted from Helicobacter pylori ATCC 43504 assessed as ammonia production preincubated for 1.5 hrs by indophenol-based method
In short: (§1)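 H. pylori ATCC 43504 grown 24 h at 37 °C in Brucella broth with 10% heat-inactivated horse serum under microaerobic gas (5% O2, 10% CO2, 85% N2). Cells pelleted (5000 g, 4 °C) and washed twice in PBS pH 7.4 to prepare urease. Enzyme pre-incubated with test compound 1.5 h at room temperature. Ammonia measured by the indophenol method. Run in triplicate.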

[2] = target: T1, Urease subunit alpha/Urease subunit beta; test: Inhibition of Helicobacter pylori urease; in short: as §1
[3] = target: T2, Urease subunit alpha/Urease subunit beta (Helicobacter pylori (strain ATCC 700392 / 26695) (Campylobacterpylori)) (UniProt P69996+P14916); test: Ratio of IC50 for urease in Helicobacter pylori ATCC 43504 intact cell to IC50 for urease extracted from Helicobacter pylori ATCC 43504
[4] = target: T1, Urease subunit alpha/Urease subunit beta; test: Mixed-type competitive inhibition of Helicobacter pylori ATCC 43504 urease using urea as substrate by Lineweaver-burk plot analysis
[5] = target: T1, Urease subunit alpha/Urease subunit beta; test: Inhibition of urease in Helicobacter pylori ATCC 43504 intact cell assessed as ammonia production preincubated for 1.5 hrs by indophenol-based method
In short: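 H. pylori grown 24 h at 37 °C in Brucella broth with 10% heat-inactivated horse serum, microaerobic (5% O₂, 10% CO₂, 85% N₂); cells pelleted (5000 g, 4 °C), PBS-washed (pH 7.4), suspended at 4.0 × 10⁷ CFU/mL. Suspension with test compound preincubated 1.5 h at room temperature; ammonia measured by Weatherburn indophenol method.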

[6] = target: T2, Urease subunit alpha/Urease subunit beta (Helicobacter pylori (strain ATCC 700392 / 26695) (Campylobacterpylori)); test: Potency index, ratio of AHA IC50 to compound IC50 for Helicobacter pylori ATCC 43504 urease

T2 sequence (P14916 whole entry, looked up): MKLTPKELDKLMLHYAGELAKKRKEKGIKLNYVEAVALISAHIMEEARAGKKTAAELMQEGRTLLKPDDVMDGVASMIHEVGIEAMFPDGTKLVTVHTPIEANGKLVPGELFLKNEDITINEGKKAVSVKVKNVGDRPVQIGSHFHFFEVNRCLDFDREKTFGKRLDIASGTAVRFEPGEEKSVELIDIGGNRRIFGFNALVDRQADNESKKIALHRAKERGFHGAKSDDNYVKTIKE
T2 sequence (P69996 whole entry, looked up): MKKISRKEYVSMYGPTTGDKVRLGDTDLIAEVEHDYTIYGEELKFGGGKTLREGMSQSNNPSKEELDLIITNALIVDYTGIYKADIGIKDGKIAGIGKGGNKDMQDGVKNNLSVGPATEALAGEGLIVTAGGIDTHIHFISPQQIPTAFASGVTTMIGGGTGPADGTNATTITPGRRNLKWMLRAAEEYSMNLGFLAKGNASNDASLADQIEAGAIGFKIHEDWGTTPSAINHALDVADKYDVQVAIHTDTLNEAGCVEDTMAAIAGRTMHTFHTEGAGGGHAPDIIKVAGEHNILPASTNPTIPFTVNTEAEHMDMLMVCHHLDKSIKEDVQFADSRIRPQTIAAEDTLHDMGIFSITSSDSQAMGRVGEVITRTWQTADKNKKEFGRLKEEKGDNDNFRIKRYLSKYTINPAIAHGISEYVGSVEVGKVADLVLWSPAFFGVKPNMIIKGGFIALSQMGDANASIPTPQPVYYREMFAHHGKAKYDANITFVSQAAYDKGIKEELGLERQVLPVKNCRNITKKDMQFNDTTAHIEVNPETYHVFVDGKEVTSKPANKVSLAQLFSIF
T1 sequence (P69996 whole entry): as the sequence (P69996 whole entry, looked up) above
T1 sequence (P14916 whole entry, further chain): as the sequence (P14916 whole entry, looked up) above

| SMILES | IC50 [1] [µM] | Ratio IC50 [3] | IC50 [5] [µM] | other results |
| --- | --- | --- | --- | --- |
| COc1cccc(C(O)CC(=O)NO)c1 (racemic) | 23.2 |  |  |  |
| O=C(CC(O)c1ccccc1F)NO (racemic) | 5.6 |  |  |  |
| O=C(CC(O)c1ccc(OCc2ccccc2)cc1)NO (racemic) | 61.5 |  |  |  |
| O=c1c(O)c(-c2ccc(O)c(O)c2)oc2cc(O)cc(O)c12 [QUERCETIN] |  |  |  | IC50 [2]: 11.2 µM |
| O=C(CC(O)c1cccc(Cl)c1Cl)NO (racemic) | 0.23 | 4 | 0.91 | Ki [4]: 45 nM |
| COc1ccccc1C(O)CC(=O)NO (racemic) | 38.5 |  |  |  |
| O=C(CC(O)c1cc(Cl)cc(Cl)c1O)NO (racemic) | 1.04 | 3 | 8.9 |  |
| O=C(CC(O)c1cccc(F)c1)NO (racemic) | 3.99 | 3 | 13.3 |  |
| CC(=O)NO [ACETOHYDROXAMIC ACID] | 27.6 |  | 110 |  |
| O=C(CC(O)c1cccc(C(F)(F)F)c1)NO (racemic) | 1.22 | 3 | 6.81 |  |
| COc1ccc(C(O)CC(=O)NO)cc1 (racemic) | 75.1 |  |  |  |
| O=C(CC(O)c1ccc(F)cc1)NO (racemic) | 8.01 |  |  |  |
| CN(C)c1ccc(C(O)CC(=O)NO)cc1 (racemic) | 7.13 |  |  |  |
| O=C(CC(O)c1ccc(C(F)(F)F)cc1)NO (racemic) | 7.89 |  |  |  |
| CN(C)c1ccc(C(=O)NO)cc1 | 77.9 |  |  |  |
| COc1ccc(F)cc1C(O)CC(=O)NO (racemic) | 11 |  |  |  |
| O=C(CC(O)c1cc(Cl)ccc1O)NO (racemic) | 1.28 | 8.8 | 11.3 |  |
| O=C(CC(O)c1ccccc1Cl)NO (racemic) | 1.19 | 3 | 9.21 |  |
| O=C(CC(O)c1ccc(Cl)cc1)NO (racemic) | 3.39 |  |  |  |
| O=C(CC(O)c1ccccc1)NO (racemic) | 15.6 |  |  |  |
| O=C(CC(O)c1ccc(Cl)c(Cl)c1)NO (racemic) | 0.37 | 3 | 1.42 |  |
| O=C(CC(O)c1cccc(Cl)c1)NO (racemic) | 0.083 |  | 0.36 | Ki [4]: 14 nM; Ratio IC50 [6]: 330 |
| O=C(CC(O)c1cccc(O)c1)NO (racemic) | 131 |  |  |  |
